Laboratory results published in PMC10203274 (Plant Communications, 2022).
Positions count from the first letter of the chain named.

Tests used:
NbUGT72AY1 = molecular target: T1, NbUGT72AY1 (Nicotiana benthamiana, UniProt A0A8K1ZRH3); assay: UDP-Glo glycosyltransferase assay, acceptor substrate kinetics; type: biochemical
T1 sequence (A0A8K1ZRH3 1-477): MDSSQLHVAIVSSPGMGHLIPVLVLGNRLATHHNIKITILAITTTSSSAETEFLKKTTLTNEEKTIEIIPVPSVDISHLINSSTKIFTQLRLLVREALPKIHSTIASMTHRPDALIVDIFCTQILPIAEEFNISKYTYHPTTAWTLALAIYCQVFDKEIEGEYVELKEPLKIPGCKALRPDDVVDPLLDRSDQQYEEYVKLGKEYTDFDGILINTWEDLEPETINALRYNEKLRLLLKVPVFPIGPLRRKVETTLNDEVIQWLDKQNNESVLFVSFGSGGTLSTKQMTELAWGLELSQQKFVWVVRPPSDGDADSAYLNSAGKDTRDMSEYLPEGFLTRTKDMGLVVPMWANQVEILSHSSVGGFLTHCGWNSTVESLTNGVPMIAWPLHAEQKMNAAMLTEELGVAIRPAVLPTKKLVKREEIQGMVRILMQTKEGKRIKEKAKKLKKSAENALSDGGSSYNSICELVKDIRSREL

NbUGT72AY1-R91A = molecular target: T2, NbUGT72AY1-R91A (Nicotiana benthamiana, UniProt A0A8K1ZRH3, R91A); assay: UDP-Glo glycosyltransferase assay, kinetics of mutant; type: biochemical
T2 sequence (A0A8K1ZRH3 1-477 R91A): T1 sequence (A0A8K1ZRH3 1-477) with R91A

NbUGT72AY1-R91F = molecular target: T3, NbUGT72AY1-R91F (Nicotiana benthamiana, UniProt A0A8K1ZRH3, R91F); assay: as above; type: biochemical
T3 sequence (A0A8K1ZRH3 1-477 R91F): T1 sequence (A0A8K1ZRH3 1-477) with R91F

NbUGT72AY1-R91M = molecular target: T4, NbUGT72AY1-R91M (Nicotiana benthamiana, UniProt A0A8K1ZRH3, R91M); assay: as above; type: biochemical
T4 sequence (A0A8K1ZRH3 1-477 R91M): T1 sequence (A0A8K1ZRH3 1-477) with R91M

[1] = test system: StUGT72AY2-chimera (Potato-Tobacco-Potato); assay: UDP-Glo glycosyltransferase assay, chimeric mutant; type: biochemical, Solanum tuberosum; settings: Figure 5B and 5D
In short: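 N-terminal GST-fusion enzyme expressed in E. coli BL21(DE3) pLysS (1 mM IPTG, 18°C overnight) and glutathione-eluted. Reaction: 2 μg protein, 100 μM UDP-glucose, and varied acceptor substrate (in DMSO) in 50 mM Tris-HCl pH 7.0, 30°C for 20 min. Stopped with HCl, neutralized with Trizma base, then UDP-Glo luminescence after 30 min dark. Michaelis–Menten or Hill fits from at least three repeats.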

Alternaria alternata = settings: in vitro and in vivo; ref Sun et al., 2014; cited from earlier work

COc1cc2ccc(=O)oc2cc1O [scopoletin]
Vi (NbUGT72AY1; Fig S14b series, wild type R91, substrate scopoletin): 4.4 ± 2.3 nmol/min/mg
Vmax (NbUGT72AY1; Figure 5A series, wild type, substrate scopoletin): 264.3 nmol/min/mg
Ki (NbUGT72AY1; Ki, Fig S14b series, wild type R91, substrate scopoletin): 10.7 ± 2.2 µM
Ki (NbUGT72AY1; substrate inhibition (Ki), as stated in the abstract): 4 µM
Ki (NbUGT72AY1-R91A): 3.3 ± 0.7 µM
Ki (NbUGT72AY1-R91F): 0.9 ± 0.3 µM
Ki (NbUGT72AY1-R91M): 27.3 ± 4.2 µM
Vi (NbUGT72AY1-R91M; Fig S14b, mutant R91M, substrate scopoletin): 13.1 ± 6.1 nmol/min/mg
enzymatic activity of the chimeric mutant with the substrate [1]: inactive
antifungal activity (Alternaria alternata): strong antifungal activity
